ChEMBL document CHEMBL1124981, “Binding of indolylalkylamines at 5-HT2 serotonin receptors: examination of a hydrophobic binding region” (J Med Chem, 1990)

Assays:
[1] = target: T1, 5-hydroxytryptamine receptor 1A (Rattus norvegicus, UniProt P19327); assay: Binding affinity against 5-hydroxytryptamine 1A receptor using [3H]-8-OH-DPAT as radioligand
T1 sequence (P19327 whole entry): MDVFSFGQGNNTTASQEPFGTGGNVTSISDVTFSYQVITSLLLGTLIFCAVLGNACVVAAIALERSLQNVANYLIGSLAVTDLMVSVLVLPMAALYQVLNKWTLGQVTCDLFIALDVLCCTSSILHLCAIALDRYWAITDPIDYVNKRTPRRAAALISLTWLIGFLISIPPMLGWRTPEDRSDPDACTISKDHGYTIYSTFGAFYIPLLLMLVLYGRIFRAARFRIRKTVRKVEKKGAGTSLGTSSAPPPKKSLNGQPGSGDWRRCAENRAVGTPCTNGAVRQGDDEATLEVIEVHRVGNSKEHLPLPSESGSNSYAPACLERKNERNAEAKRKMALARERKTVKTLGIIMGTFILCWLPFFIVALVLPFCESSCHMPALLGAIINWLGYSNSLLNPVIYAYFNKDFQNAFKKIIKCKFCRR
In short: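 Rat hippocampal homogenate (5 mg tissue) with [3H]-8-OH-DPAT; 10 μM 8-OH-DPAT defines nonspecific binding. Buffer: 50 mM Tris-HCl, 0.5 mM Na2EDTA, 10 mM MgSO4, pH 7.4, 10 μM pargyline, 0.1% ascorbate.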

[2] = target: Serotonin 2 (5-HT2) receptor (Rattus norvegicus, UniProt P30994+P08909+P14842); assay: Binding affinity against 5-hydroxytryptamine 2 receptor using [3H]ketanserin as radioligand; assay type: protein assay
In short: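 Rat brain tissue homogenized in 50 mM Tris-HCl, 0.5 mM Na2EDTA, 10 mM MgSO4, pH 7.4, and centrifuged twice at 30000g. Assay buffer adds 10 μM pargyline and 0.1% ascorbate.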

Row | Structure (SMILES) | Ki [1] [nM] | Ki [2] [nM]
1 | CC(N)Cc1c[nH]c2ccccc12 (centres undefined) | 530 | 
2 | COc1ccc2[nH]cc(CC(C)N)c2c1 (centres undefined) | 7 | 345
3 | CCCn1cc(CC(C)N)c2ccccc21 (centres undefined) | 715 | 1550
4 | CC(N)Cc1cc[nH]c1 (centres undefined) | > 10000 | > 10000
5 | CCCCCc1cccc2c(CC(C)N)c[nH]c12 (centres undefined) | 6850 | 140
6 | CCCn1cc(CC(C)N)c2cc(OC)ccc21 (centres undefined) |  | 635
7 | CCCn1ccc(CC(C)N)c1 (centres undefined) | > 10000 | > 10000
8 | CCCCCn1cc(CC(C)N)c2ccccc21 (centres undefined) | 2400 | 100
9 | CCCc1cccc2c(CC(C)N)c[nH]c12 (centres undefined) | 1000 | 1040
10 | CCCCCCCCn1cc(CC(C)N)c2ccccc21 (centres undefined) | 78 | 280
11 | CC(N)Cc1cn(Cc2ccccc2)c2ccccc12 (centres undefined) | 30 | 160
12 | CCCCCn1ccc(CC(C)N)c1 (centres undefined) | 7500 | 5200
13 | COc1ccc2c(c1)c(CC(C)N)cn2Cc1ccccc1 (centres undefined) | > 10000 | 250
